In ChEMBL document CHEMBL1122900, “Effects of alkyl and aryl substitution on the myocardial specificity of radioiodinated phosphonium, arsonium, and ammonium cations” (J Med Chem, 1985):
Blank lines part the entries; values can stand above or below the molecule they belong to.

What was measured:
Rattus norvegicus [1] = assay: Evaluated for the distribution of radioactivity in tissues of female Fischer rats heart after 5 minutes intravenous administration; dose/g, range 2.72-3.52; format: ADME, organism-based; details: in vivo
Rattus norvegicus [2] = assay: Evaluated for the distribution of radioactivity in tissues of female Fischer rats kidneys after 30 minutes intravenous administration; dose/g, range 6.28-7.41; format: ADME, organism-based, Kidney; details: in vivo, 0.5 h
Rattus norvegicus [3] = assay: Evaluated for the distribution of radioactivity in tissues of female Fischer rats thyroid after 60 minutes intravenous administration; dose/g, range 55-102; format: ADME, organism-based, Thyroid gland; details: in vivo, 1 h
How it was run: (§1)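 Female Fischer 344 rats (10-12 weeks, 170-200 g), fed ad libitum, got a single iv tail-vein injection under ether anaesthesia of the 125I-labelled cation (2.85-8.38 μCi). The tracer was dissolved in Me2SO, diluted with saline to 1% Me2SO and filtered. At the set times rats were killed by cervical fracture and blood taken by cardiac puncture. Organs were rinsed, blotted, weighed and gamma-counted against injectate standards. Results are %dose/g, mean and range, n=5. Thyroid weight was taken as 7.5 mg/100 g body weight.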

Rattus norvegicus [4] = assay: Evaluated for the distribution of radioactivity in tissues of female Fischer rats heart after 30 minutes intravenous administration; dose/g, range 2.47-2.96; format: ADME, organism-based; details: in vivo, 0.5 h
Rattus norvegicus [5] = assay: Evaluated for the distribution of radioactivity in tissues of female Fischer rats liver after 5 minutes intravenous administration; dose/g, range 0.93-1.20; format: ADME, organism-based; details: in vivo; how it was run: as §1
Rattus norvegicus [6] = assay: Evaluated for the distribution of radioactivity in tissues of female Fischer rats kidneys after 5 minutes intravenous administration; dose/g, range 9.87-11.9; format: ADME, organism-based, Kidney; details: in vivo
Rattus norvegicus [7] = assay: Evaluated for the distribution of radioactivity in tissues of female Fischer rats lungs after 5 minutes intravenous administration; dose/g, range 1.20-1.52; format: ADME, organism-based, Lung; details: in vivo; how it was run: as §1
Rattus norvegicus [8] = assay: Evaluated for the distribution of radioactivity in tissues of female Fischer rats lungs after 30 minutes intravenous administration; dose/g, range 1.07-1.30; format: ADME, organism-based, Lung; details: in vivo, 0.5 h; how it was run: as §1
Rattus norvegicus [9] = assay: Evaluated for the distribution of radioactivity in tissues of female Fischer rats heart after 60 minutes intravenous administration; dose/g, range 2.88-4.32; format: ADME, organism-based; details: in vivo, 1 h
Rattus norvegicus [10] = assay: Evaluated for the distribution of radioactivity in tissues of female Fischer rats thyroid after 5 minutes intravenous administration; dose/g, range 29-36; format: ADME, organism-based, Thyroid gland; details: in vivo; how it was run: as §1
Rattus norvegicus [11] = assay: Evaluated for the distribution of radioactivity in tissues of female Fischer rats blood after 5 minutes intravenous administration; dose/g, range 0.44-0.52; format: ADME, organism-based; details: in vivo
Rattus norvegicus [12] = assay: Evaluated for the distribution of radioactivity in tissues of female Fischer rats blood after 60 minutes intravenous administration; dose/g, range 0.16-0.21; format: ADME, organism-based; details: in vivo, 1 h
Rattus norvegicus [13] = assay: Evaluated for the distribution of radioactivity in tissues of female Fischer rats thyroid after 30 minutes intravenous administration; dose/g, range 33-60; format: ADME, organism-based, Thyroid gland; details: in vivo, 0.5 h; how it was run: as §1
Rattus norvegicus [14] = assay: Evaluated for the distribution of radioactivity in tissues of female Fischer rats lungs after 60 minutes intravenous administration; dose/g, range 0.97-1.54; format: ADME, organism-based, Lung; details: in vivo, 1 h; how it was run: as §1
Rattus norvegicus [15] = assay: Evaluated for the distribution of radioactivity in tissues of female Fischer rats kidneys after 60 minutes intravenous administration; dose/g, range 3.33-4.68; format: ADME, organism-based, Kidney; details: in vivo, 1 h
Rattus norvegicus [16] = assay: Evaluated for the distribution of radioactivity in tissues of female Fischer rats liver after 30 minutes intravenous administration.; dose/g, range 0.23-0.29; format: ADME, organism-based; details: in vivo, 0.5 h
Rattus norvegicus [17] = assay: Evaluated for the distribution of radioactivity in tissues of female Fischer rats blood after 30 minutes intravenous administration; dose/g, range 0.25-0.32; format: ADME, organism-based; details: in vivo, 0.5 h
Rattus norvegicus [18] = assay: Evaluated for the distribution of radioactivity in tissues of female Fischer rats liver after 60 minutes intravenous administration; dose/g, range 0.14-0.19; format: ADME, organism-based; details: in vivo, 1 h; how it was run: as §1
Rattus norvegicus [19] = assay: Evaluated for the distribution of radioactivity in tissues of female Fischer rats blood after 60 minutes intravenous administration; dose/g, range 0.15-0.20; format: ADME, organism-based; details: in vivo, 1 h
Rattus norvegicus [20] = assay: Evaluated for the distribution of radioactivity in tissues of female Fischer rats lungs after 30 minutes intravenous administration; dose/g, range 1.12-1.39; format: ADME, organism-based, Lung; details: in vivo, 0.5 h; how it was run: as §1
Rattus norvegicus [21] = assay: Evaluated for the distribution of radioactivity in tissues of female Fischer rats heart after 30 minutes intravenous administration; dose/g, range 2.67-3.69; format: ADME, organism-based; details: in vivo, 0.5 h
Rattus norvegicus [22] = assay: Evaluated for the distribution of radioactivity in tissues of female Fischer rats kidneys after 60 minutes intravenous administration; dose/g, range 5.02-6.57; format: ADME, organism-based, Kidney; details: in vivo, 1 h
Rattus norvegicus [23] = assay: Evaluated for the distribution of radioactivity in tissues of female Fischer rats blood after 5 minutes intravenous administration; dose/g, range 0.32-0.46; format: ADME, organism-based; details: in vivo
Rattus norvegicus [24] = assay: Evaluated for the distribution of radioactivity in tissues of female Fischer rats thyroid after 30 minutes intravenous administration; dose/g, range 29-44; format: ADME, organism-based, Thyroid gland; details: in vivo, 0.5 h; how it was run: as §1
Rattus norvegicus [25] = assay: Evaluated for the distribution of radioactivity in tissues of female Fischer rats lungs after 5 minutes intravenous administration; dose/g, range 1.18-1.44; format: ADME, organism-based, Lung; details: in vivo; how it was run: as §1
Rattus norvegicus [26] = assay: Evaluated for the distribution of radioactivity in tissues of female Fischer rats kidneys after 30 minutes intravenous administration; dose/g, range 6.47-10.2; format: ADME, organism-based, Kidney; details: in vivo, 0.5 h
Rattus norvegicus [27] = assay: Evaluated for the distribution of radioactivity in tissues of female Fischer rats lungs after 60 minutes intravenous administration; dose/g, range 0.94-1.36; format: ADME, organism-based, Lung; details: in vivo, 1 h; how it was run: as §1
Rattus norvegicus [28] = assay: Evaluated for the distribution of radioactivity in tissues of female Fischer rats liver after 5 minutes intravenous administration; dose/g, range 1.06-1.70; format: ADME, organism-based; details: in vivo; how it was run: as §1
Rattus norvegicus [29] = assay: Evaluated for the distribution of radioactivity in tissues of female Fischer rats liver after 30 minutes intravenous administration; dose/g, range 0.22-0.30; format: ADME, organism-based; details: in vivo, 0.5 h
Rattus norvegicus [30] = assay: Evaluated for the distribution of radioactivity in tissues of female Fischer rats kidneys after 5 minutes intravenous administration; dose/g, range 11.7-14.6; format: ADME, organism-based, Kidney; details: in vivo
Rattus norvegicus [31] = assay: Evaluated for the distribution of radioactivity in tissues of female Fischer rats thyroid after 60 minutes intravenous administration; dose/g, range 32-43; format: ADME, organism-based, Thyroid gland; details: in vivo, 1 h; how it was run: as §1
Rattus norvegicus [32] = assay: Evaluated for the distribution of radioactivity in tissues of female Fischer rats blood after 30 minutes intravenous administration; dose/g, range 0.18-0.24; format: ADME, organism-based; details: in vivo, 0.5 h
Rattus norvegicus [33] = assay: Evaluated for the distribution of radioactivity in tissues of female Fischer rats liver after 60 minutes intravenous administration; dose/g, range 0.15-0.19; format: ADME, organism-based; details: in vivo, 1 h; how it was run: as §1
Rattus norvegicus [34] = assay: Evaluated for the distribution of radioactivity in tissues of female Fischer rats thyroid after 5 minutes intravenous administration; dose/g, range 16-32; format: ADME, organism-based, Thyroid gland; details: in vivo; how it was run: as §1
Rattus norvegicus [35] = assay: Evaluated for the distribution of radioactivity in tissues of female Fischer rats heart after 5 minutes intravenous administration; dose/g, range 2.82-3.86; format: ADME, organism-based; details: in vivo
Rattus norvegicus [36] = assay: Evaluated for the distribution of radioactivity in tissues of female Fischer rats heart after 60 minutes intravenous administration; dose/g, range 3.21-3.92; format: ADME, organism-based; details: in vivo, 1 h

Distribution (Rattus norvegicus [1]): 2.99% | Distribution (Rattus norvegicus [2]): 6.89% | Distribution (Rattus norvegicus [3]): 71% | Distribution (Rattus norvegicus [4]): 2.67% | Distribution (Rattus norvegicus [5]): 1.06% | Distribution (Rattus norvegicus [6]): 11.06% | Distribution (Rattus norvegicus [7]): 1.31% | Distribution (Rattus norvegicus [8]): 1.2% | Distribution (Rattus norvegicus [9]): 3.42% | Distribution (Rattus norvegicus [10]): 31% | Distribution (Rattus norvegicus [11]): 0.47% | Distribution (Rattus norvegicus [12]): 0.19% | Distribution (Rattus norvegicus [13]): 45% | Distribution (Rattus norvegicus [14]): 1.16% | Distribution (Rattus norvegicus [15]): 4.15% | Distribution (Rattus norvegicus [16]): 0.25% | Distribution (Rattus norvegicus [17]): 0.28% | Distribution (Rattus norvegicus [18]): 0.17%
Structure (SMILES): I/C=C/CCC[P+](C1CCCCC1)(C1CCCCC1)C1CCCCC1.[I-]

Distribution (Rattus norvegicus [19]): 0.17% | Distribution (Rattus norvegicus [20]): 1.24% | Distribution (Rattus norvegicus [21]): 3.17% | Distribution (Rattus norvegicus [22]): 5.66% | Distribution (Rattus norvegicus [23]): 0.37% | Distribution (Rattus norvegicus [24]): 38% | Distribution (Rattus norvegicus [25]): 1.32% | Distribution (Rattus norvegicus [26]): 8.41% | Distribution (Rattus norvegicus [27]): 1.15% | Distribution (Rattus norvegicus [28]): 1.39% | Distribution (Rattus norvegicus [29]): 0.26% | Distribution (Rattus norvegicus [30]): 13.07% | Distribution (Rattus norvegicus [31]): 39% | Distribution (Rattus norvegicus [32]): 0.2% | Distribution (Rattus norvegicus [33]): 0.17% | Distribution (Rattus norvegicus [34]): 25% | Distribution (Rattus norvegicus [35]): 3.44% | Distribution (Rattus norvegicus [36]): 3.47%
Structure (SMILES): I/C=C/CCC[P+](c1ccccc1)(C1CCCCC1)C1CCCCC1.[I-]
